High-throughput results deposited in PubChem by several laboratories.
Sampled rows, rich in hits. Any-hit rate of the full collection: about 1.5%.
TPT1 inh: Candida albicans TPT1 enzyme inhibitors, primary screen, biochemical, fluorescence polarization | tRNA 2'-phosphotransferase TPT1 (Candida albicans SC5314) | inhibition, % at 5 µM | AID 1962, 2009 | recombinant caTPT1, FP RNA substrate dephosphorylation | 0.81% of 300,000 active;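 active means inhibition above the mean of all tested compounds plus 3 SD, set per screening campaign, cut at about 24% in these data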
HNF4A DNA FP: change in binding of human HNF4A to DNA, primary screen, biochemical, fluorescence polarization, FITC-DNA; Hepatocyte nuclear factor 4-alpha (Homo sapiens), P41235; 1 h; activity change, % at 10 µM; 0.3% of 360,000 active; AID 1224865, 2016; in the data active means activity change above about 30%, passing the limit was not always enough
Rpn11 block: Rpn11 (PSMD14) deubiquitinase inhibitors, primary screen, biochemical, fluorescence polarization, uHTS. 0.59% of 360,000 active. inhibition, % at 20 µM. 26S proteasome non-ATPase regulatory subunit 14 (Homo sapiens), O00487. human 26S proteasome, Ub4-pepOG fluorescence polarization; 20S core pre-blocked with epoxomicin. AID 588493, 2011;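 active means inhibition at 20 µM, scaled to each plate's controls, above about 33%, limit read from the data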
Target sequence (O00487 whole entry, looked up): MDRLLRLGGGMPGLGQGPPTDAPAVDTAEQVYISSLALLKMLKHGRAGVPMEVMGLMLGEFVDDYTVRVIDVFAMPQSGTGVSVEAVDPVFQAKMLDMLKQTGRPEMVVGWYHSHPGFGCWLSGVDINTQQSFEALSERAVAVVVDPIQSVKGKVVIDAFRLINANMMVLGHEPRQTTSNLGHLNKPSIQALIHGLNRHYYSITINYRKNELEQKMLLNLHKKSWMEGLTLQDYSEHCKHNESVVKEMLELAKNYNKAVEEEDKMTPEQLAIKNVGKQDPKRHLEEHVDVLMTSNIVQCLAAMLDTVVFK
CSN inh: inhibitors of CSN-mediated cullin deneddylation, primary screen, biochemical, fluorescence polarization, uHTS; COP9 signalosome complex subunit 5 (Homo sapiens), Q92905; Purified CSN, SCF-Nedd8-OG deneddylation; inhibition, % at 12.5 µM; 0.38% of 360,000 active; AID 651999, 2013;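 active means pattern-corrected inhibition above about 35%, with an unprinted fluorescence ratio check between 0.5 and 1.5, limit read from the data, passing the limit was not always enough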
Target sequence (Q92905 whole entry, looked up, one chain of several): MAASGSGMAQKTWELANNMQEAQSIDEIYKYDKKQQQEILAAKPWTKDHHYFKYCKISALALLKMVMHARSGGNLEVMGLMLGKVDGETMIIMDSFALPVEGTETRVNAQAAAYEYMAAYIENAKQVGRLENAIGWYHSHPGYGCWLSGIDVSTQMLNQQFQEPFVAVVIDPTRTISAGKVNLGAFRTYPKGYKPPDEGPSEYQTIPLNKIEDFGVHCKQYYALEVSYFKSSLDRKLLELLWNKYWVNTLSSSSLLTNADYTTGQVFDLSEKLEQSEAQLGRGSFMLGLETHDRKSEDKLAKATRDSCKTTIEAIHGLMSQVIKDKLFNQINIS
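Assay system: HEK293T-derived human Csn5 enzyme; quantity: 0.24 nM enzyme; medium: Tris/NaCl/DTT buffer, pH 7.5; also added: substrate SCFSkp2-Nedd8OG, 10 nM; doses: 12.5 µM compound; schedule: 90 min reaction at room temperature; signal: FP; read-out: % inhibition of substrate cleavage by Csn5; benchmarks: substrate-only high control, full reaction low control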
Large screens that a line does not name were inactive.

COC(=O)[C@@]1(C(C)C)N=C(c2cc(OC)c(OC)c(OC)c2)[C@]2(O1)C(=O)N(C)c1ccccc12	none (no result: TPT1 inh, Rpn11 block)
O=C(CN1C(=O)NC(Cc2ccccc2)C1=O)Nc1ccc(F)c(Cl)c1 (centres undefined)	none (no result: TPT1 inh)
COc1ccc(OC)c(NP2(=O)OCC(C)([N+](=O)[O-])CO2)c1 (centres undefined)	none (no result: TPT1 inh)
CN1C=CC=C/C1=C1/N=C(c2ccccc2)OC1=O	none
CC(C)OC(=O)/C(C#N)=C/c1ccc(-c2ccc(SC(F)F)cc2)o1	Rpn11 block 57
Cc1c(NC(=O)C(C)C)cccc1-c1nc2ncccc2o1	none
Cc1ccc(NC(=O)CSc2nnc(CNC(=O)c3ccco3)n2C)cc1C	CSN inh 43
Cc1ccc(Cc2c(-c3ccc(F)cc3)nc3cc(C)ccn23)cc1	none (no result: TPT1 inh)
O=C(Nc1cccc(OC(F)(F)F)c1)C1Cc2c(-c3cccc(F)c3)ccnc2O1 (centres undefined)	none (no result: TPT1 inh)
Cc1n[nH]c(=S)n1/N=C/c1ccccc1OCc1ccc(Cl)cc1	HNF4A DNA FP 51.1
CCn1c(O)c(/C=N/NC(=O)c2ccncc2)c(=O)n(CC)c1=S	HNF4A DNA FP 77.7 (not shown: TPT1 inh, Rpn11 block)
Cc1noc(/C=C/c2ccc(-c3ccccc3Cl)o2)c1[N+](=O)[O-]	TPT1 inh 138 (not shown: Rpn11 block)
CC1(C)CC(=O)C2=C(C1)OC(N)=C(C#N)C2CCc1ccccc1 (centres undefined)	none
CCOC(=O)c1nc2sc3c(c2c(=O)[nH]1)CCCC3	none
Cc1csc(NC(=O)c2cc(-c3ccco3)nc3ccccc23)n1	CSN inh 46
COc1ccc(Cn2c(/C=C/c3ccccc3)nc3ccccc32)cc1	none
O=C(CSc1nnc(-c2ccco2)o1)c1ccc[nH]1	CSN inh 37.6
COc1cccc2cc(-c3nc(-c4cccs4)cs3)c(=O)oc12	HNF4A DNA FP 40.5 (not shown: Rpn11 block)
COc1ccc(OC)c(C=C2CCc3ccccc3C2=O)c1	none (no result: TPT1 inh)
Cc1cc(C(=O)Nc2cccc(O)c2)c(C)o1	HNF4A DNA FP 59.8
O=C(O)C1OCC2(CO1)COC(C(=O)O)OC2 (centres undefined)	none (no result: TPT1 inh)
CCOC(=O)N1CCc2c(sc(N)c2C#N)C1	none (no result: HNF4A DNA FP, Rpn11 block, CSN inh)
O=C1COc2ccc(C(=O)COC(=O)c3ccc(Cl)cc3[N+](=O)[O-])cc2N1	CSN inh 76.9
Cc1nc(CS(=O)c2ccc(Cl)cc2)cc(NCc2ccc(Cl)cc2Cl)n1 (centres undefined)	CSN inh 52.0
CCCC1=C/C(=C/c2ccc(-c3ccccc3OC)o2)C(=O)O1	Rpn11 block 49.3
Clc1ccccc1Cn1c(/C=C/c2ccco2)nc2ccccc21	CSN inh 35.9 (not shown: Rpn11 block)
CN1\C(=C/C=C/C=C/C=[N+](C)C)C(C)(C)c2ccccc21	HNF4A DNA FP 102 (not shown: TPT1 inh, Rpn11 block)
O=C1OC2C(O)COC23OC(O)CCC13O (centres undefined)	none (no result: TPT1 inh)
CCc1ccc2c(CN3CCC(C(=O)OC)CC3)cc(=O)oc2c1	HNF4A DNA FP 84
COc1nnc(-c2ccc(N3CCCCC3)c(N)c2)c2ccccc12	CSN inh 110.1
Fc1ccc(N2N=C(c3cccs3)CC2c2ccccc2)cc1 (centres undefined)	Rpn11 block 63
CCCc1cc(=O)[nH]c(SCC(=O)Nc2cc(S(=O)(=O)N3CCCCC3)ccc2C)n1	none (no result: TPT1 inh)
N#CC1=C(N)SC(N)=C(C#N)C1CCc1ccccc1	TPT1 inh 119 (not shown: Rpn11 block)
Cc1cccc(NC(=O)N2CCCCCC2)c1	none
CCCN(CC(=O)Nc1cc(Cl)ccc1Cl)C(=O)c1ccccn1	none (no result: TPT1 inh)
COc1ccccc1NC(=O)C(C)N(C)Cc1ccc(Cl)s1 (centres undefined)	none
Cc1ccccc1S(=O)(=O)N(C)C[C@@H]1OCc2cnnn2CCCC(=O)N([C@@H](C)CO)C[C@H]1C	none (no result: TPT1 inh)
COc1cccc(CC(=O)N2CCC(n3nccc3NC(=O)C3CCOC3)CC2)c1 (centres undefined)	none
C[C@@]12CC(=O)NC1N(C(=O)c1ccccc1)C(c1ccccc1OC(=O)c1ccccc1)C2 (some centres undefined)	HNF4A DNA FP 36.4
CCOCCCNCC(=O)Nc1ccc(OC(F)(F)F)cc1	none
S=c1[nH]nc(-c2cc(-c3ccco3)[nH]n2)n1-c1ccccc1Cl	CSN inh 35.6
COc1cc(C(=O)N2CCC(NC(=O)C(Cc3ccc(C(C)C)cc3)NC(C)=O)CC2)cc(OC)c1OC (centres undefined)	HNF4A DNA FP 52.3
N#C/C(=C\c1ccc(C(=O)O)cc1)c1nc2sc3c(c2c(=O)[nH]1)CCCC3	CSN inh 70.4 (not shown: TPT1 inh, Rpn11 block)
CCn1c(SCC(=O)Nc2cccc(S(=O)(=O)N(C)c3ccccc3)c2)nnc1C1CC1	none (no result: TPT1 inh)
CCc1ccc2cc(C)cnc2n1	none (no result: TPT1 inh)
CCC1NC(=O)c2cccnc2-n2c1nc1cc(F)ccc1c2=O (centres undefined)	none (no result: TPT1 inh)
Nc1ccn([C@@H]2O[C@H](CNCc3cnc(N4CCOCC4)s3)[C@@H](O)[C@H]2O)c(=O)n1	none (no result: TPT1 inh)
COc1ccc(CNC(=O)CCC(=O)c2ccc(F)cc2)cc1OC	CSN inh 66.2 (no result: TPT1 inh)
CCOC(=O)CC1(C)NC(C(=O)O)C(C)(C)S1 (centres undefined)	none (no result: TPT1 inh)
Cc1ccccc1Nc1nc(Cl)c(C=O)s1	TPT1 inh 27
COc1ccccc1Cc1c(-c2ccc(C#N)cc2)nc2c(Cl)cc(C(F)(F)F)cn12	CSN inh 45.7 (no result: TPT1 inh, Rpn11 block)
O=C1NC[C@H](CC2CCCCC2)N(CCC23CC4CC(CC(C4)C2)C3)C1=O	CSN inh 66 (no result: TPT1 inh, Rpn11 block)
CCn1c(SCC(=O)Nc2oc(-c3ccccc3)c(-c3ccccc3)c2C#N)nnc1-c1cc(OC)cc(OC)c1	CSN inh 69.8
CCCCCCCC/C=C\CCCCCCCC(=O)O	none
Cc1ccc2nc(NC(=O)COC(=O)c3cccnc3)sc2c1	none (no result: TPT1 inh)
O=C(NCC1CC1)c1cc(-c2ccccc2)nn1CC1CC(c2cccc([N+](=O)[O-])c2)=NO1 (centres undefined)	none
O=C1NC(=Nc2ccccc2)S/C1=C/c1cccs1	HNF4A DNA FP 64
C=CCc1ccc(OCC(O)CN2CCCCC2)c(OC)c1 (centres undefined)	HNF4A DNA FP 50.3
Clc1ccc(C2=Nc3cc(Cl)ccc3OC2)cc1	HNF4A DNA FP 68.0
Cc1cnc2nc(-c3ccccc3)ccc2c1	CSN inh 82.7 (no result: TPT1 inh)
O=C(/C=C/c1cn(CC(O)CN2CCCCC2)c2ccccc12)c1ccccc1 (centres undefined)	Rpn11 block 42 (no result: TPT1 inh)
Cc1ccc(-c2nc3cccnc3s2)cc1NC(=O)C1c2ccccc2Oc2ccccc21	HNF4A DNA FP 40, CSN inh 36 (no result: TPT1 inh)
O=C1c2ccccc2C(=O)c2c(Nc3ccc(CCO)cc3)ccc(O)c21	none
CCOC(=O)Nc1ccc2c(CN3CCC(C(=O)OC)CC3)cc(=O)oc2c1	none
